For experiment [1], the system named is Rattus norvegicus. In words: Antihypertensive activity as percent maximum (over 24 hr) decrease in blood pressure at 135 umol/kg, perorally (~40-50 mg/kg) in 5 spontaneously hypertensive rats (SHR). It is filed as functional.
The subject of experiment [2] is Rattus norvegicus. In words: Antihypertensive activity as percent maximum (0-6 hr) decrease in blood pressure at 135 umol/kg, perorally (~40-50 mg/kg) in 5 spontaneously hypertensive rats (SHR). It is filed as functional.
The subject of experiment [3] is Rattus norvegicus. In words: Antihypertensive activity as percent maximum (over 24 hr) decrease in blood pressure at 135 umol/kg, perorally (~40-50 mg/kg) in 5 spontaneously hypertensive rats (SHR); NA denotes no activity. Format: functional, organism-based.
For experiment [4], the system named is Rattus norvegicus. The experiment is described as follows: Antihypertensive activity as percent maximum (0-6 hr) decrease in blood pressure at 135 umol/kg, perorally (~40-50 mg/kg) in 5 spontaneously hypertensive rats (SHR); NA denotes no activity. It is filed as functional, organism-based.
The species entered for another experiment is Oryctolagus cuniculus. The experiment is described as follows: Calcium channel blocking activity in vitro in rabbit thoracic aorta preparation (n=4) by using linear regression analysis. Format: functional. In a few lines:
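Rabbit thoracic aorta strips held under a 4-g preload in PSS at 37 °C, pH 7.35, gassed with 95% O2/5% CO2, equilibrated ≥1 h. Contraction by high-K+ (100 mM) PSS with Na+ reduced equimolarly. At plateau, cumulative test concentrations were added and relaxation was normalized to initial tension. IC50 by regression on the linear part of the concentration–response curve.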

Experiment [5] has as its system Rattus norvegicus. In words: Antihypertensive activity as percent average (over 24 hr) decrease in blood pressure at 135 umol/kg po (~40-50 mg/kg) in 5 spontaneously hypertensive rats (SHR). Format: functional.
Experiment [6] concerns Rattus norvegicus. In words: Antihypertensive activity as percent maximum (0-6 hr) decrease in blood pressure at 135 umol/kg po (~40-50 mg/kg) in 5 spontaneously hypertensive rats (SHR). Format: functional.
For experiment [7], the system named is Rattus norvegicus. The experiment is described as follows: Antihypertensive activity as percent maximum (over 24 h) decrease in blood pressure at 135 umol/kg, perorally (~40-50 mg/kg) in 5 spontaneously hypertensive rats (SHR). Format: functional.
For experiment [8], the system named is Rattus norvegicus. The experiment is described as follows: Antihypertensive activity as percent maximum (0-6 hr) decrease in blood pressure at 45 umol/kg poin 5 spontaneously hypertensive rats (SHR). It is filed as functional.
Experiment [9] has as its system Rattus norvegicus. The experiment is described as follows: Percent Catecholamine-depletion in brain by administering a dose of 2 x 45 umol/kg, perorally to 4 spontaneously hypertensive rats (SHR). Format: functional. The method, boiled down:
(§1)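 SHR given two oral doses of 45 µmol/kg, 17 h apart. Rats decapitated 4 h after the second dose; hearts and brains quickly removed and frozen. Tissue extracts in glutathione centrifuged at 0 °C, and the protein-free supernatant diluted and assayed in duplicate for catecholamines by radioenzymatic kit.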

The species named for a further experiment is Canis familiaris. In words: Compound was evaluated for the slow action potential blockade in canine Purkinje fibers in vitro (n = 4).
Experiment [10] deals with Rattus norvegicus. In words: Antihypertensive activity as percent average (0-24 hr) decrease in blood pressure at 45 umol/kg po (~22 mg/kg) in 4 spontaneously hypertensive rats (SHR). Format: functional.
The subject of experiment [11] is Rattus norvegicus. The experiment is described as follows: Antihypertensive activity as percent maximum (0-6 hr) decrease in blood pressure at 45 umol/kg po (~22 mg/kg) in 4 spontaneously hypertensive rats (SHR). It is filed as functional.
Experiment [12] deals with Rattus norvegicus. In words: Percent Catecholamine-depletion in heart by administering a dose of 2 x 45 umol/kg, perorally to 4 spontaneously hypertensive rats (SHR). It is filed as functional. In a few lines: as §1
Experiment [13] deals with Adrenergic receptor alpha. In words: Compound was evaluated for the alpha-Adrenoceptor pA2 blocking activity in vitro in rabbit thoracic aorta. It is filed as functional, tissue-based, Oryctolagus cuniculus.
The test system of experiment [14] is Rattus norvegicus. The experiment is described as follows: Antihypertensive activity as percent average (over 24 hr) decrease in blood pressure at 135 umol/kg po (~40-50 mg/kg) in 5 spontaneously hypertensive rats (SHR); NA denotes not active. Format: functional, organism-based.
In experiment [15] the test system is Rattus norvegicus. In words: Antihypertensive activity as percent maximum (0-6 hr) decrease in blood pressure at 135 umol/kg po (~40-50 mg/kg) in 5 spontaneously hypertensive rats (SHR); NA denotes not active. Format: functional, organism-based.
In experiment [16] the test system is Rattus norvegicus. In words: Antihypertensive activity as percent maximum (over 24 hr decrease in blood pressure at 135 umol/kg, perorally (~40-50 mg/kg) in 5 spontaneously hypertensive rats (SHR). It is filed as functional.

The structures appear in SMILES notation. Activity calls are given as the source filed them. The rule behind the calls is not given here.

Take `COc1ccc(OC)c2c1C[C@H](NCCC(C1CCCCC1)C1CCCCC1)[C@@H](O)C2.Cl`: the values for the Decrease in the experiment with Rattus norvegicus [1] and with Rattus norvegicus [2] were 23% and 27%, respectively.
With `COc1ccc(OC)c2c1C[C@H](NCCc1ccccc1)[C@@H](O)C2`, the Decrease entry with Rattus norvegicus [3] and in the experiment with Rattus norvegicus [4] was “inactive” in each case. In addition, in the experiment listed under Oryctolagus cuniculus, the IC50 came to 21 µM.
Turning to `COc1cc2c(cc1OC)C[C@H](O)[C@@H](NCCC1c3ccccc3-c3ccccc31)C2.Cl`, the Decrease in the experiment on Rattus norvegicus [1] was 34%; in the experiment with Rattus norvegicus [2], 32%. The IC50 in the experiment listed under Oryctolagus cuniculus was 1.4 µM.
As for `Cl.O[C@H]1Cc2ccccc2C[C@@H]1NCCC(c1ccccc1)c1ccccc1`, the values for the Decrease in the experiment with Rattus norvegicus [1] and with Rattus norvegicus [2] were 8% and 11%, respectively. Also, in the experiment listed under Oryctolagus cuniculus, the IC50 was determined as 0.4 µM.
`Cc1cc2c(cc1C)C[C@H](O)[C@@H](NCCC(c1ccccc1)c1ccccc1)C2.Cl`: the Decrease in the experiment with Rattus norvegicus [1] came out at 32%; with Rattus norvegicus [2] it was 17%. Further, the IC50 in the experiment filed under Oryctolagus cuniculus stood at 1 µM.
`COc1cc2c(cc1OC)C[C@H](NCCC(c1ccccc1)c1ccccc1)CC2.Cl`: the figures for the Decrease in the experiment on Rattus norvegicus [5] and with Rattus norvegicus [6] were 12% and 11%, respectively. Besides, the IC50 in the experiment listed under Oryctolagus cuniculus turned out to be 0.2 µM.
Take `COc1ccc(OC)c2c1C[C@H](NCCCc1nc3ccccc3s1)[C@@H](O)C2.Cl`: the Decrease in the experiment on Rattus norvegicus [1] and with Rattus norvegicus [2] was 16% each time. Also, the half-inhibitory concentration (IC50) in the experiment filed under Oryctolagus cuniculus amounted to 13.5 µM.
As to `COc1cc2c(cc1OC)C[C@H](OC(C)=O)[C@@H](NCCC(c1ccccc1)c1ccccc1)C2.Cl`, the Decrease with Rattus norvegicus [1] and in the experiment with Rattus norvegicus [2] was 34% throughout. Moreover, the 50% inhibitory concentration (IC50) in the experiment filed under Oryctolagus cuniculus was found to be 2.8 µM.
For the compound `COc1cc2c(cc1OC)C[C@H](O)[C@@H](NCCC(c1ccccc1)C(C)C)C2.Cl` (some centres undefined), the Decrease worked out at 10% in the experiment with Rattus norvegicus [7] and 8% with Rattus norvegicus [2]. In addition, in the experiment listed under Oryctolagus cuniculus, the IC50 is 2.5 µM.
For `Cl.O[C@H]1Cc2cc3c(cc2C[C@@H]1NCCC(c1ccccc1)c1ccccc1)OCO3`, the Decrease in the experiment on Rattus norvegicus [1] and with Rattus norvegicus [2] was 25% each time. For the same compound, the concentration for half-maximal inhibition (IC50) in the experiment listed under Oryctolagus cuniculus worked out at 0.3 µM.
In the case of `Cl.Oc1cc2c(cc1O)C[C@H](O)[C@@H](NCCC(c1ccccc1)c1ccccc1)C2`, the Decrease in the experiment on Rattus norvegicus [8] turned out to be 29%; in the experiment on Rattus norvegicus [5], 30%. Further, the IC50 in the experiment filed under Oryctolagus cuniculus was found to be 19.6 µM.
Take `COc1ccc(OC)c2c1C[C@H](NCCCCC(c1ccccc1)c1ccccc1)[C@@H](O)C2.Cl`: the Decrease in the experiment on Rattus norvegicus [7] and with Rattus norvegicus [2] was 10% each time. In addition, the IC50 in the experiment filed under Oryctolagus cuniculus is 2 µM.
Regarding `COc1cc2c(cc1OC)C[C@H](O)[C@@H](NC(=O)CC(c1ccccc1)c1ccccc1)C2`, the Decrease in the experiment with Rattus norvegicus [1] is listed as 16%; in the experiment on Rattus norvegicus [2], 6%. Also, the half-inhibitory concentration (IC50) in the experiment listed under Oryctolagus cuniculus was 9.4 µM.
In the case of `COc1ccc(OC)c2c1C[C@H](NCCCC(c1ccccc1)c1ccccc1)[C@@H](O)C2.Cl`, the Decrease is recorded as 10% in the experiment on Rattus norvegicus [1] and 6% in the experiment on Rattus norvegicus [2]. Besides, in the experiment filed under Oryctolagus cuniculus, the concentration for half-maximal inhibition (IC50) turned out to be 0.8 µM.
Take `COc1cc2c(cc1OC)C[C@H](O)[C@@H](NCCC(c1ccccc1)c1ccccc1)C2.Cl`: the Depletion with Rattus norvegicus [9] is listed as 0%; with Rattus norvegicus [12] it was 97%. For the same compound, the Decrease came to 34% with Rattus norvegicus [5] and 32% in the experiment on Rattus norvegicus [6]. Moreover, the concentration for half-maximal inhibition (IC50) was found to be 0.27 µM in the experiment listed under Canis familiaris and 0.4 µM in the experiment listed under Oryctolagus cuniculus. Further, the Average in the experiment with Rattus norvegicus [10] is 25%. Besides, in the experiment on Rattus norvegicus [11], the Max was found to be 21%. Also, the pA2 in experiment [13] is recorded as 6.
As to `COc1cc2c(cc1OC)C[C@H](OC)[C@@H](NCCC(c1ccccc1)c1ccccc1)C2`, the Decrease result with Rattus norvegicus [14] and in the experiment with Rattus norvegicus [15] was “inactive” throughout. For the same compound, the IC50 in the experiment filed under Oryctolagus cuniculus is 1.8 µM.
Turning to `COc1ccc(CCN(C)CCCC(C#N)(c2ccc(OC)c(OC)c2)C(C)C)cc1OC` (centres undefined), the results for the Decrease in the experiment on Rattus norvegicus [5] and in the experiment on Rattus norvegicus [6] were 32% and 40%, respectively. In addition, the figures for the IC50 in the experiment listed under Canis familiaris and in the experiment filed under Oryctolagus cuniculus were 0.11 µM and 0.3 µM, respectively. In the experiment on Rattus norvegicus [10], this compound gave an Average of 21%. In the experiment on Rattus norvegicus [11], the Max came out at 16%. The compound also came in with a Depletion in the experiment on Rattus norvegicus [12] of 75%.
In the case of `COc1ccc(OC)c2c1C[C@H](NCCCc1ccccc1)[C@@H](O)C2.Cl`, the Decrease in the experiment with Rattus norvegicus [16] and with Rattus norvegicus [2] was 14% throughout. In addition, the half-maximal inhibitory concentration (IC50) in the experiment listed under Oryctolagus cuniculus was 5.5 µM.
With `COc1cc2c(cc1OC)C[C@H](O)[C@@H](NCCC(c1ccccc1)c1ccccc1OC)C2.Cl` (some centres undefined), the Decrease in the experiment with Rattus norvegicus [1] was 28%; in the experiment on Rattus norvegicus [2], 21%. Also, in the experiment filed under Oryctolagus cuniculus, the IC50 is 0.6 µM.
For the compound `COc1cc2c(cc1OC)C[C@H](NCCC(c1ccccc1)c1ccccc1)[C@H](O)C2.Cl`, the figures for the Decrease in the experiment with Rattus norvegicus [5] and in the experiment on Rattus norvegicus [6] were 19% and 14%, respectively. For the same compound, the IC50 in the experiment filed under Oryctolagus cuniculus amounted to 0.2 µM.
Turning to `COc1ccc(OC)c2c1C[C@H](NCCC(c1ccccc1)c1ccccc1)[C@@H](O)C2.Cl`, the values for the Decrease in the experiment with Rattus norvegicus [1] and in the experiment with Rattus norvegicus [2] were 19% and 15%, respectively. The half-maximal inhibitory concentration (IC50) in the experiment listed under Oryctolagus cuniculus came out at 1.5 µM.
Regarding `COc1ccc(OC)c2c1C[C@H](NCCCc1c[nH]c3ccccc13)[C@@H](O)C2.Cl`, the figures for the Decrease in the experiment with Rattus norvegicus [1] and in the experiment with Rattus norvegicus [2] were 24% and 23%, respectively. In addition, the concentration for half-maximal inhibition (IC50) in the experiment listed under Oryctolagus cuniculus came out at 23 µM.
`COc1ccc(OC)c2c1C[C@H](NCCCCc1ccccc1)[C@@H](O)C2.Cl`: the Decrease with Rattus norvegicus [1] is recorded as 23%; in the experiment on Rattus norvegicus [2], 26%. Further, the IC50 in the experiment listed under Oryctolagus cuniculus came to 3.6 µM.
The matching figures for `COc1cc2c(cc1OC)C[C@H](N(C)CCC(c1ccccc1)c1ccccc1)[C@@H](O)C2`: 19%, 11% and 0.4 µM.
The matching figures for `COc1ccc(OC)c2c1C[C@H](NCC(c1ccccc1)c1ccccc1)[C@@H](O)C2.Cl`: 16%, 10% and 13.3 µM.

Values taken from ChEMBL document CHEMBL1123711, “Substituted 1,2,3,4-tetrahydroaminonaphthols: antihypertensive agents, calcium channel blockers, and adrenergic receptor blockers with catecholamine-depleting effects” (J Med Chem, 1987).
